# RGS4 block: inhibitors of human RGS4. P49798. HEK293 M3R/RGS4 inducible, Fluo-4 calcium flux; stronger effect = higher value; triggered by carbachol at its EC20. B-score at 10 µM. 0.45% of 310,000 active. AID 463165;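 active = B-score, a plate-corrected calcium signal, over three deviations above library mean, with baseline fluorescence within five deviations of library mean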;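 note: RGS4 expression induced by doxycycline in cells with stable M3 receptor; B-score is computed from the integrated fluorescence ratio over baseline after carbachol; higher B-score means a larger calcium signal and so more RGS4 inhibition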
# Target sequence (P49798 whole entry, looked up): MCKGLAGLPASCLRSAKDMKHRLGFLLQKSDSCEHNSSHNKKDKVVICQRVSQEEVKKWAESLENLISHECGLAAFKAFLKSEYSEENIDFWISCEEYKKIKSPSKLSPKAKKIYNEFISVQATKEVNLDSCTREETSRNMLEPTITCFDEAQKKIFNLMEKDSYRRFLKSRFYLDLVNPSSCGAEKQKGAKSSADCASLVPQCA
# RGS4 pot: potentiators or activators of RGS4; 0.92% of 310,000 active; AID 463111; B-score at 10 µM; HEK293 M3R/inducible RGS4, carbachol calcium flux Fluo4; stronger effect = lower value;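 active = B-score of the integrated calcium signal more than 4 SD below the library mean, with starting fluorescence not abnormally high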;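 note: negative B-score means reduced calcium response which marks RGS4 activation or potentiation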
#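 Material: Inducible-RGS4 HEK293 cells carrying M3 receptor; also added: carbachol at ECmax as muscarinic agonist stimulus; incubation: compound preincubation 20 min at room temperature before agonist; signal: Fluo4-AM (2 µM) calcium-flux fluorescence, kinetic read; measure: integrated calcium ratio converted to B score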
# MrgX1 allo act: allosterically activates human MrgX1 receptor signaling; Q96LB2; MrgX1-HEK293, Fluo-4 calcium flux, FDSS; stronger effect = higher value; B-score at 10 µM; 0.63% of 310,000 active;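 active = plate-corrected calcium response at least 3 library SD above typical, normal starting fluorescence, not activating the receptor alone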;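 note: compound read alongside a low EC10 to EC30 dose of BAM8-22 agonist; peak minus trough fluorescence over baseline measured at the second addition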
# Target sequence (Q96LB2 whole entry, looked up): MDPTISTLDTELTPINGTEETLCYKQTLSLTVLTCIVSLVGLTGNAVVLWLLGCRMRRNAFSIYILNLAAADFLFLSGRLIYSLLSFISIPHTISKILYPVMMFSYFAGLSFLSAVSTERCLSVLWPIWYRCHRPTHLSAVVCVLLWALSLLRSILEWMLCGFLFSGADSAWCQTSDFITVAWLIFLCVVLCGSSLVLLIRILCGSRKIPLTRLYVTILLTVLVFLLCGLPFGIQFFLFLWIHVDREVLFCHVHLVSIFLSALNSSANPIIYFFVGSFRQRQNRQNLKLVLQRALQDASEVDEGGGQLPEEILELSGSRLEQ
# MrgX1 antagonist: antagonists of human MrgX1 receptor; 1.3% of 310,000 active; Q96LB2; B-score at 10 µM; MRGX1-HEK293 calcium flux, Fluo-4, BAM8-22 antagonism; stronger effect = lower value;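 active = calcium-response B-score plate-corrected more than 3 library SD below zero, starting fluorescence within 5 deviations, no agonist response on first addition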;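 note: peak minus trough fluorescence over baseline after final BAM8-22 challenge near maximal dose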
# MrgX1 agonist: activates human MrgX1 receptor signaling | MrgX1-HEK293 cells, Fluo-4 calcium fluorescence, agonist mode; stronger effect = higher value | B-score at 10 µM | 0.44% of 310,000 active | AID 588627;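 active = calcium response B-score plate-corrected fluorescence ratio at least 3 library SD, with starting fluorescence B-score inside 5 SD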
#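 Test system: Stable human MrgX1 HEK293 cell line | Schedule: Overnight plating before 1 h dye loading | Read-out basis: Baseline-normalised fluorescence change ratio, B-scored | Detection: Kinetic calcium dye fluorescence, Fluo-4 NW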
# * marks the source's active call; other numbers are inactive results; i = inactive; . = no result given. A selection: hits, their analogues and other compounds. The true share with any hit is near 3.5%.
SMILES,RGS4 block,RGS4 pot,MrgX1 allo act,MrgX1 antagonist,MrgX1 agonist
Cc1ccc(S(=O)(=O)N2CCOCC2)cc1C(=O)NCc1cn2ccsc2n1,i,i,i,i,i
CCOc1cc(/C=C2/C(=N)N3N=C(CC)SC3=NC2=O)ccc1OC(=O)c1ccco1,i,i,i,i,34*
Clc1cc(CSc2ccccc2)nc(-c2ccccc2)n1,i,i,i,i,i
COc1cccc(NC(=O)C(OC(=O)c2ccc([N+](=O)[O-])o2)c2ccccc2)c1 (centres undefined),i,i,i,i,i
COc1ccc(-n2c3c(cc(C#N)c2=O)C(=O)CCC3)cc1,i,i,11*,i,i
COc1ccc2[nH]cc(/C=C/c3cc[n+](C)cc3)c2c1,i,i,i,-7.9*,i
CCCCn1c(N)c(N(CCC(C)C)C(=O)c2ccc(N3CCCC3=O)cc2)c(=O)[nH]c1=O,i,i,i,i,i
O=C(Oc1cccc(C(=S)N2CCOCC2)c1)c1cc([N+](=O)[O-])cc([N+](=O)[O-])c1,i,i,i,i,i
COc1ccc2c(=O)c(-c3ccccc3C)c(C)oc2c1,i,i,9.3*,i,i
O=C1C2CCCN2C(=S)N1C1CCCCC1 (centres undefined),i,i,i,i,i
Cc1ccc(-c2nc(=S)c3c(n2CC2CCCO2)CC(C)(C)OC3)cc1 (centres undefined),i,i,i,i,i
CCS(=O)(=O)C1=NSC2=NC(=O)/C(=C\c3ccc(OC(=O)c4ccco4)cc3)C(=N)N21,i,i,19*,i,i
CCN(CC)CCN1C(=O)c2oc3ccccc3c(=O)c2C1c1ccccc1 (centres undefined),i,i,i,-6*,i
C=CCOc1c(Cl)cc(C2NC(=O)NC(C)=C2C(=O)OC)cc1Cl (centres undefined),i,i,i,i,i
Cc1c(C(=O)OCc2nc3scc(-c4ccccc4)c3c(=O)[nH]2)cccc1[N+](=O)[O-],i,i,i,i,i
CCOC(=O)NN1C(=O)c2ccccc2NC1c1ccc(OC)cc1 (centres undefined),i,i,i,i,i
CSc1nc(SCCO)c2sc3nc(-c4ccco4)c4c(c3c2n1)CC(C)(C)OC4,i,i,.,.,.
O=C1NC(=O)/C(=C/c2ccc(-c3cccc([N+](=O)[O-])c3)o2)S1,i,i,i,i,i
CCOc1ccc(/C=C2/SC(=O)NC2=S)cc1,i,i,i,i,32*
COc1cccc(-c2nn(C)c3sc(C(=O)N4CCN(c5ccccn5)CC4)cc23)c1,i,-11*,i,i,i
C#CCN(C)CC/C=C1\c2ccccc2CSc2ccccc21,i,-8.7*,i,i,i
Cc1cc(C)nc(N2CCC(C(=O)N3CCN(c4cc(Cl)ccc4C)CC3)CC2)n1,i,-7.3*,i,i,i
O=c1oc2cc(O)ccc2cc1-c1nc2c(s1)CCc1ccccc1-2,.,.,i,i,i
N#CCCN(Cc1cccnc1)C(=S)NC(=O)C1CC1,i,i,i,i,i
COCCn1c(=O)[nH]c2cc(C(=O)NCCN3CCN(c4ccc(OC)cc4)CC3)ccc2c1=O,i,i,i,i,i
SMILES,RGS4 block,RGS4 pot,MrgX1 allo act,MrgX1 antagonist,MrgX1 agonist
CC(=O)Oc1cccc(N2C(=O)c3cccc4c([N+](=O)[O-])ccc(c34)C2=O)c1,i,i,i,-8.4*,i
O=C(/C=C/c1ccccc1Br)c1ccc2c(c1)OCO2,i,-11*,i,i,i
COC(=O)/C(=C/c1cn(C)c2ccccc12)[N+](=O)[O-],12*,i,.,.,.
O=C(O)CC1(c2ccc(F)cc2)C2CC3CC(C2)CC1C3 (centres undefined),i,i,i,-6.7*,i
O=C1O/C(=C\c2ccccc2)c2ccccc21,i,i,i,i,i
O=C1Nc2ccccc2/C1=C/c1cnc(-c2ccccc2)[nH]1,i,-7*,i,i,i
N/C(=N\OC(=O)c1cccs1)c1ccc(Cl)cc1,i,i,i,-5.8*,i
O=C(Nc1ccccc1)Nc1ccccc1-n1ccnc1,i,i,i,i,i
O=C(c1ccsc1)N1CCCC(N2CCN(c3cccc(Cl)c3)CC2)C1 (centres undefined),i,i,i,i,i
COc1cc(C(=O)N(Cc2ccccc2)c2cccc(C)c2)ccc1OC(F)F,i,i,i,i,i
Cc1cc(N2CCCC2)ccc1/C=C1\NC(=S)N(C)C1=O,i,i,i,i,44*
O=C(NC1CCCCC1)C(c1ccccc1)N(C(=O)Cc1ccsc1)c1ccccc1 (centres undefined),i,i,i,i,i
Nc1cc(OCC(F)(F)F)cc([N+](=O)[O-])c1,i,i,i,i,i
O=C(NCCCN1CCCC1)c1ccc2c(c1)N(Cc1ccccc1)CCS2,i,-7.4*,i,i,i
Cc1ccccc1-c1oc(C)c(C)[n+]1[O-],i,i,7.8*,i,i
COc1ccc([N+](=O)[O-])cc1NC(=O)c1ccccc1N(C)S(C)(=O)=O,i,i,7*,i,i
CCOC(=O)c1ccc(Cl)c(NC(=O)c2ccc(-c3ccccc3)cc2)c1,i,i,i,i,i

# Compound activity deposited in PubChem by Johns Hopkins Ion Channel Center.
